The subject of test [1] is BMDC. Kind of test: Inhibition of LPS-induced immune response in C57BL/6 mouse BMDC assessed as reduction in TNFalpha secretion at 25 uM treated 6 hrs post LPS-challenge measured after 30 mins by ELISA. The test is classed as functional, cell-based. The procedure, abridged:
(§1)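 Bone marrow DCs from 6-week-old female C57BL/6 mice, RBC-lysed, cultured in RPMI-1640/10% FBS with 10 ng/mL rmGM-CSF, 37 °C, 5% CO2. Cells given LPS 50 ng/mL for 6 h, then 25 μM compound added for 30, 60, 90 or 120 min. Supernatant TNF-α, IL-6, IL-10, IL-12p70 measured by sandwich ELISA. Mean ± SEM, compared with LPS-only DCs.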
For orientation: An ELISA detects its analyte on a solid surface through an enzyme-linked reagent.

Test [2] deals with BMDC. Kind of test: Inhibition of LPS-induced immune response in C57BL/6 mouse BMDC assessed as reduction in TNFalpha secretion at 25 uM treated 6 hrs post LPS-challenge measured after 60 to 120 mins by ELISA. In kind it is functional, cell-based. In outline: as §1
For test [3], the system named is BMDC. Kind of test: Inhibition of LPS-induced immune response in C57BL/6 mouse BMDC assessed as reduction in IL-12p70 secretion at 25 uM treated 6 hrs post LPS-challenge measured after 60 to 120 mins by ELISA. The test is classed as functional, cell-based. In outline:
as §1

For test [4], the target named is T1, Toll-like receptor 4 (Mus musculus) (UniProt Q9QUK6).
T1 sequence (whole entry): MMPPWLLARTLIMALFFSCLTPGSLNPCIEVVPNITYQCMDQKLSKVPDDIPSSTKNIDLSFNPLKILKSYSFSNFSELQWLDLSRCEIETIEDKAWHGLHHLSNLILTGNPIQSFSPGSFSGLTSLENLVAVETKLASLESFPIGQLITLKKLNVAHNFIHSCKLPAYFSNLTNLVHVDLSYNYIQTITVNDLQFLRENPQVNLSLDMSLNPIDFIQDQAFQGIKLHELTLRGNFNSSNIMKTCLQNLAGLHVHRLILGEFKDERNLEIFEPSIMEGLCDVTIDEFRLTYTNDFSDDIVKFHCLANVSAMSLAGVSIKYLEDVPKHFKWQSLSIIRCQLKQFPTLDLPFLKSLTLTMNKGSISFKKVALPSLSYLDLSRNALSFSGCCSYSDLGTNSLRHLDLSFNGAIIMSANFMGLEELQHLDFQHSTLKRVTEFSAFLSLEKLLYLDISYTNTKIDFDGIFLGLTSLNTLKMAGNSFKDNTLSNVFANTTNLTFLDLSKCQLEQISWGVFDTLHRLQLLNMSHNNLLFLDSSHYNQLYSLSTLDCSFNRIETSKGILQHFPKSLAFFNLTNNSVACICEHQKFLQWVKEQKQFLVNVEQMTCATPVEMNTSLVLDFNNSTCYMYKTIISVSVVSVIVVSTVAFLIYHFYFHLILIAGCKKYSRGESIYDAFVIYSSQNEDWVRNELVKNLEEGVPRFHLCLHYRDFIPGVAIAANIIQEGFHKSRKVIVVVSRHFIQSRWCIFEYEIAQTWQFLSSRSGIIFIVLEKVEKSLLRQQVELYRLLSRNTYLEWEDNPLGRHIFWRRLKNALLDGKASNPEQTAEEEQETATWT
In words: Inhibition of LPS-induced TLR4 activation in C57BL/6 mouse BMDC assessed as reduction in IkappaBalpha degradation at 25 uM pretreated for 30 mins followed by LPS-challenge measured after 15 to 90 mins by Western blot analysis. In kind it is cell-based. In outline:
(§2)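 BMDCs were pretreated 30 min with 25 μM compound, then stimulated with LPS 50 ng·mL−1 for the indicated times. Lysates (25 μg protein) were run on 10% SDS-PAGE and immunoblotted for phospho/total ERK, JNK, p38 and Akt, plus COX-2, IκBα and α-tubulin, with ECL detection. Representative of three experiments.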
(In western blotting, separated proteins are transferred to a membrane and probed.)

Test [5] concerns the target T1, Toll-like receptor 4 (Mus musculus). Kind of test: Inhibition of LPS-induced TLR4 activation in C57BL/6 mouse BMDC assessed as reduction in ERK phosphorylation at 25 uM pretreated for 30 mins followed by LPS-challenge measured after 15 to 90 mins by Western blot analysis. The test is classed as cell-based. In outline: as §2
The subject of test [6] is BMDC. In words: Increase in microRNA187 expression in LPS-induced C57BL/6 mouse BMDC at 25 uM pretreated for 30 mins followed by LPS-challenge measured after 6 hrs by qRT-PCR analysis. The test is classed as functional, cell-based. The procedure, abridged: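 Total RNA was extracted from BMDCs with TRIzol and reverse transcribed. miR-146a, miR-155 and miR-187 were quantified by real-time qPCR with gene-specific primers.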

Test [7] has as its system Mus musculus. In words: Antiinflammatory activity in Balb/c mouse model of LPS-induced endotoxemia assessed as increase in serum IL10 level at 1 mg/kg, ip pretreated for 1 hr followed by LPS-challenge measured after 2 hrs by ELISA. The test is classed as functional, organism-based. The procedure, abridged:
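BALB/c mice were dosed with 1 mg·kg−1 i.p. 1 h before LPS 10 mg·kg−1 i.p. Serum was taken 2 h later, and TNF-α, IL-6 and IL-10 were measured by sandwich ELISA. Means ± SEM.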

Test [8] deals with Mus musculus. Kind of test: Antiinflammatory activity in Balb/c mouse model of LPS-induced endotoxemia assessed as reduction in serum ALT level at 1 mg/kg, ip pretreated for 1 hr followed by LPS-challenge measured after 12 hrs by ELISA. In kind it is functional, organism-based. The procedure, abridged:
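In BALB/c mice, 1 mg·kg−1 i.p. was given 1 h before LPS 10 mg·kg−1 i.p. After 12 h, serum AST, ALT and BUN were measured by ELISA. Means ± SEM.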

Test [9] has as its system BMDC. In words: Inhibition of Escherichia coli DH5alpha infection-induced immune response in C57BL/6 mouse BMDC assessed as reduction in TNFalpha secretion at 25 uM pretreated for 30 mins followed by Escherichia coli DH5alpha infection for 6 hrs by ELISA. The test is classed as functional, cell-based. The procedure, abridged:
(§3)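 C57BL/6 BMDCs received 25 μM compound and E. coli DH5α, 3 × 10^6 CFU·mL−1. Schedules were: compound 30 min before a 6 h infection; co-addition for 6 h; or compound for 30, 60, 90 or 120 min plus 6 h infection. Supernatant TNF-α, IL-6, IL-10 and IL-12p70 were measured by ELISA. At least three experiments in triplicate.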

Test [10] has as its system BMDC. In words: Inhibition of Escherichia coli DH5alpha infection-induced immune response in C57BL/6 mouse BMDC assessed as reduction in TNFalpha secretion at 25 uM pretreated for 60 to 120 mins followed by Escherichia coli DH5alpha infection for 6 hrs by ELISA. The test is classed as functional, cell-based. The procedure, abridged:
as §3

Test [11] concerns Mus musculus. In words: Antiseptic activity in Balb/c mouse model of Escherichia coli K1 infection-induced sepsis assessed as reduction in serum AST level at 1 mg/kg, ip pretreated for 1 hr followed by Escherichia coli K1 infection measured after 2 hrs by ELISA. The test is classed as functional, organism-based.
The test system of test [12] is Mus musculus. In words: Antiseptic activity in Balb/c mouse model of Escherichia coli K1 infection-induced sepsis assessed as reduction in serum endotoxin level at 1 mg/kg, ip pretreated for 1 hr followed by Escherichia coli K1 infection measured after 12 hrs by chromogenic assay. In kind it is functional, organism-based. The procedure, abridged: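 BALB/c mice dosed i.p. 1 h before i.p. E. coli K1 (1 × 10^6 CFU per mouse), sera taken at 12 h. Serum diluted 10-fold in endotoxin-free PBS, LAL chromogenic end-point assay; background subtracted, quantified against E. coli endotoxin standard, reported as EU·mL−1.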

Active and inactive are the calls of the source. The rule behind the calls is not given here.

As to `COc1ccc(-c2oc3cc(O)cc(O)c3c(=O)c2O)cc1O` [TAMARIXETIN], the inhibition entry in test [1], in test [4] and in test [9] was “Active” each time. In addition, the inhibition result in [2], in test [3], in test [5] and in test [10] was “inactive” each time. Moreover, the outcome in test [6], in test [7], in test [8], in test [11] and in test [12] was Active.

The values are drawn from ChEMBL document CHEMBL4145607, “Tamarixetin Exhibits Anti-inflammatory Activity and Prevents Bacterial Sepsis by Increasing IL-10 Production” (J Nat Prod, 2018).
